What all share (assay type): functional
The test system of experiment [1] is Trypanosoma brucei rhodesiense. As to the kind of experiment: Antitrypanosomal activity against Trypanosoma rhodesiense infections in mice, 424 mg/kg administered subcutaneously. The conditions noted are these: route subcutaneous. The gist of the method: (§1)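 IUR/HA Swiss mice (six weeks old, 30-32 g) infected i.p. with Wellcome CT strain T. rhodesiense. A single subcutaneous dose in peanut oil was given about 2 h after inoculation, with five mice per dose level. Positive control was stilbamidine or 2-hydroxystilbamidine isethionate at 40 mg/kg. Deaths before day 4 were scored toxic, and 30-day survivors cured.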

For experiment [2], the system named is Trypanosoma brucei rhodesiense. As to the kind of experiment: Antitrypanosomal activity was evaluated against Trypanosoma rhodesiense infections in mice, at dose 26 mg/kg, administered subcutaneously. The conditions noted are these: route subcutaneous. The gist of the method:
as §1

The subject of experiment [3] is Trypanosoma brucei rhodesiense. Nature of the experiment: (§2) Antitrypanosomal activity was evaluated against Trypanosoma rhodesiense infections in mice, at dose 106 mg/kg, administered subcutaneously. The conditions noted are these: route subcutaneous. The gist of the method:
as §1

The subject of experiment [4] is Trypanosoma brucei rhodesiense. Nature of the experiment: Antitrypanosomal activity was evaluated against Trypanosoma rhodesiense infections in mice, at dose 1.6 mg/kg, administered subcutaneously. The conditions noted are these: route subcutaneous. The gist of the method: (§3)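 Six-week-old IUR/HA Swiss mice (30-32 g), 5 per dose, infected ip with 0.5 mL of a 1:50 000 dilution of heparinized heart blood from donor mice infected 3 days before (Wellcome CT strain). Single sc dose in peanut oil about 2 h post-inoculation. Deaths before day 4 counted toxic. ΔMST versus untreated controls; survivors at 30 days counted cured.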

For experiment [5], the system named is Mus musculus. As to the kind of experiment: Antitrypanosomal activity was evaluated against Trypanosoma rhodesiense infections in mice, at dose 13mg/kg, administered subcutaneously. The gist of the method: as §3
For experiment [6], the system named is Mus musculus. Nature of the experiment: Antitrypanosomal activity was evaluated against Trypanosoma rhodesiense infections in mice, at dose 3.3 mg/kg, administered subcutaneously. The conditions noted are these: route subcutaneous. Put shortly:
as §3

The test system of experiment [7] is Mus musculus. As to the kind of experiment: Antitrypanosomal activity was evaluated against Trypanosoma rhodesiense infections in mice, at dose 6.6 mg/kg, administered subcutaneously. The conditions noted are these: route subcutaneous. Put shortly: as §3
Experiment [8] concerns Mus musculus. Nature of the experiment: Antitrypanosomal activity was evaluated against Trypanosoma rhodesiense infections in mice, at dose 13 mg/kg, administered subcutaneously;Cures. The conditions noted are these: route subcutaneous. The gist of the method: as §1
The test system of experiment [9] is Mus musculus. As to the kind of experiment: Antitrypanosomal activity was evaluated against Trypanosoma rhodesiense infections in mice, at dose 6.6 mg/kg, administered subcutaneously;Cures. The conditions noted are these: route subcutaneous. The gist of the method:
as §1

Experiment [10] has as its system Mus musculus. The experiment is described as §2. The conditions noted are these: route subcutaneous. Put shortly:
as §1

The test system of experiment [11] is Trypanosoma brucei rhodesiense. As to the kind of experiment: Anti-trypanosomal activity against Trypanosoma rhodesiense infections in mice, 26 mg/kg administered subcutaneously. The conditions noted are these: route subcutaneous. The gist of the method:
as §3

The test system of experiment [12] is Trypanosoma brucei rhodesiense. As to the kind of experiment: Antitrypanosomal activity against Trypanosoma rhodesiense infections in mice, 3.3 mg/kg administered subcutaneously. The conditions noted are these: route subcutaneous. The gist of the method:
as §3

For experiment [13], the system named is Trypanosoma brucei rhodesiense. Nature of the experiment: Antitrypanosomal activity against Trypanosoma rhodesiense infections in mice, 6.6 mg/kg administered subcutaneously. The conditions noted are these: route subcutaneous. Put shortly:
as §3

In experiment [14] the test system is Mus musculus. Nature of the experiment: Antitrypanosomal activity was evaluated against Trypanosoma rhodesiense infections in mice, at dose 424 mg/kg, administered subcutaneously;Cures. The conditions noted are these: route subcutaneous. The gist of the method:
as §1

Experiment [15] deals with Mus musculus. As to the kind of experiment: Antitrypanosomal activity was evaluated against Trypanosoma rhodesiense infections in mice, at dose 13 mg/kg, administered subcutaneously;Toxic. The conditions noted are these: route subcutaneous. Put shortly: as §1
Experiment [16] has as its system Mus musculus. As to the kind of experiment: Antitrypanosomal activity was evaluated against Trypanosoma rhodesiense infections in mice, at dose 6.6 mg/kg, administered subcutaneously;Toxic. The conditions noted are these: route subcutaneous. The gist of the method: as §1
Experiment [17] deals with Mus musculus. As to the kind of experiment: Antitrypanosomal activity was evaluated against Trypanosoma rhodesiense infections in mice, at dose 26 mg/kg, administered orally;Toxic. The conditions noted are these: in the assay text read “administered subcutaneously” for “administered orally”.
Experiment [18] deals with Mus musculus. As to the kind of experiment: Antitrypanosomal activity was evaluated against Trypanosoma rhodesiense infections in mice, at dose 106 mg/kg, administered orally. The conditions noted are these: route oral.
Experiment [19] has as its system Mus musculus. As to the kind of experiment: Antitrypanosomal activity was evaluated against Trypanosoma rhodesiense infections in mice, at dose 212 mg/kg, administered orally. The conditions noted are these: route oral.
Experiment [20] deals with Mus musculus. Nature of the experiment: Antitrypanosomal activity was evaluated against Trypanosoma rhodesiense infections in mice, at dose 26 mg/kg, administered orally. The conditions noted are these: route oral.
The test system of experiment [21] is Mus musculus. As to the kind of experiment: Antitrypanosomal activity was evaluated against Trypanosoma rhodesiense infections in mice, at dose 424 mg/kg, administered orally. The conditions noted are these: route oral.
The subject of experiment [22] is Mus musculus. Nature of the experiment: Antitrypanosomal activity was evaluated against Trypanosoma rhodesiense infections in mice, at dose 53 mg/kg, administered orally. The conditions noted are these: route oral.
The subject of experiment [23] is Mus musculus. As to the kind of experiment: Antitrypanosomal activity was evaluated against Trypanosoma rhodesiense infections in mice, at dose 1.6 mg/kg, administered subcutaneously; Cures. The conditions noted are these: route subcutaneous. The gist of the method:
as §1

The test system of experiment [24] is Mus musculus. As to the kind of experiment: Antitrypanosomal activity was evaluated against Trypanosoma rhodesiense infections in mice, at dose 3.3 mg/kg, administered subcutaneously; Cures. The conditions noted are these: route subcutaneous. The gist of the method: as §1
In experiment [25] the test system is Mus musculus. Nature of the experiment: Antitrypanosomal activity was evaluated against Trypanosoma rhodesiense infections in mice, at dose 6.6 mg/kg administered subcutaneously; Cures. The conditions noted are these: route subcutaneous. Put shortly:
as §1

Experiment [26] concerns Mus musculus. As to the kind of experiment: Antitrypanosomal activity was evaluated against Trypanosoma rhodesiense infections in mice, at dose 53 mg/kg, administered subcutaneously. The conditions noted are these: route subcutaneous. Put shortly: as §1
The test system of experiment [27] is Mus musculus. As to the kind of experiment: Antitrypanosomal activity was evaluated against Trypanosoma rhodesiense infections in mice, at dose 13 mg/kg, administered subcutaneously. The conditions noted are these: route subcutaneous. Put shortly: as §1
In experiment [28] the test system is Mus musculus. As to the kind of experiment: (§4) Antitrypanosomal activity was evaluated against Trypanosoma rhodesiense infections in mice, at dose 212 mg/kg, administered subcutaneously. The conditions noted are these: route subcutaneous. Put shortly:
as §1

Experiment [29] has as its system Mus musculus. Nature of the experiment: Antitrypanosomal activity was evaluated against Trypanosoma rhodesiense infections in mice, at dose 1.6mg/kg, administered subcutaneously;Cures. The gist of the method:
as §1

The subject of experiment [30] is Mus musculus. As to the kind of experiment: Antitrypanosomal activity was evaluated against Trypanosoma rhodesiense infections in mice, at dose 106 mg/kg, administered subcutaneously;Cures. The conditions noted are these: route subcutaneous. The gist of the method:
as §1

In experiment [31] the test system is Mus musculus. As to the kind of experiment: Antitrypanosomal activity was evaluated against Trypanosoma rhodesiense infections in mice, at dose 3.3 mg/kg, administered subcutaneously;Cures. The conditions noted are these: route subcutaneous. The gist of the method:
as §1

Experiment [32] concerns Mus musculus. As to the kind of experiment: Antitrypanosomal activity was evaluated against Trypanosoma rhodesiense infections in mice, at dose 53 mg/kg, administered subcutaneously;Cures. The conditions noted are these: route subcutaneous. Put shortly:
as §1

Experiment [33] has as its system Mus musculus. Nature of the experiment: Antitrypanosomal activity was evaluated against Trypanosoma rhodesiense infections in mice, at dose 53 mg/kg, administered subcutaneously;Toxic. The conditions noted are these: route subcutaneous. The gist of the method: as §1
Experiment [34] relates to Trypanosoma brucei rhodesiense. As to the kind of experiment: Antitrypanosomal activity was evaluated against Trypanosoma rhodesiense infections in mice, at dose 106 mg/kg, administered subcutaneously;Toxic. The conditions noted are these: route subcutaneous. Put shortly:
as §1

The subject of experiment [35] is Mus musculus. Nature of the experiment: Antitrypanosomal activity was evaluated against Trypanosoma rhodesiense infections in mice, at dose 212 mg/kg, administered subcutaneously;Toxic. The conditions noted are these: route subcutaneous. Put shortly:
as §1

Experiment [36] deals with Trypanosoma brucei rhodesiense. Nature of the experiment: Antitrypanosomal activity against Trypanosoma rhodesiense infections in mice, 106 mg/kg administered subcutaneously. The conditions noted are these: route subcutaneous. The gist of the method: as §3
In experiment [37] the test system is Trypanosoma brucei rhodesiense. Described as §4. The conditions noted are these: route subcutaneous. Put shortly: as §3
The test system of experiment [38] is Mus musculus. As to the kind of experiment: Antitrypanosomal activity was evaluated against Trypanosoma rhodesiense infections in mice, at dose 26 mg/kg, administered subcutaneously;Cures. The conditions noted are these: route subcutaneous. The gist of the method:
as §3

Take `CC1(C)N=C(N)N=C(N)N1c1ccc(C(c2ccc(N3C(N)=NC(N)=NC3(C)C)cc2)c2ccc(N3C(N)=NC(N)=NC3(C)C)cc2)cc1.Cl.Cl`: the Toxic in experiment [1], in [2] and in experiment [3] was 5 throughout. In addition, the “Delta MST” value in experiment [4] is 0.1 days; in experiment [5], 0.1 days; in [6], -0.1 days; in experiment [7], -0.1 days.

For the compound `CC1(C)N=C(N)N=C(N)N1c1ccc(Oc2ccc(N3C(N)=NC(N)=NC3(C)C)cc2)cc1.Cl.Cl`, the Cures in [8] worked out at 2; in experiment [9], 1. Also, the Toxic in [1] and in experiment [10] was 5 throughout. In addition, the “Delta MST” value came out at 5 days in [11], 4.2 days in [12] and 5.3 days in experiment [13].

Regarding `CC1(C)N=C(N)N=C(N)N1c1ccc(CCc2cccc(N3C(N)=NC(N)=NC3(C)C)c2)cc1.Cl.Cl`, the Cures in experiment [9] and in [14] was 1 each time. In addition, the Toxic was found to be 1 in experiment [15], 1 in experiment [16] and 5 in experiment [17]. The “Delta MST” value came to 0.4 days in experiment [18]; 1.8 days in experiment [19]; 0 days in experiment [20]; 3.7 days in [21]; 0.2 days in experiment [22]; 1 days in experiment [6]. Besides, in experiment [7], the “Delta MST” value worked out at 1.7 days.

Regarding `CC1(C)N=C(N)N=C(N)N1c1ccc(-c2ccc(N3C(N)=NC(N)=NC3(C)C)cc2)cc1.Cl.Cl`, the Cures in [23] is recorded as 1; in experiment [24], 1; in [25] it was 4. Moreover, the Toxic in experiment [26], in experiment [2], in [3], in experiment [27] and in [28] was 5 throughout. In addition, the “Delta MST” value in experiment [4] is 3.7 days; in experiment [12], 9.2 days; in experiment [13] it was 7.8 days.

In the case of `CC1(C)N=C(N)N=C(N)N1c1ccc2c(c1)Cc1cc(N3C(N)=NC(N)=NC3(C)C)ccc1-2.Cl.Cl`, the Cures is given as 3 in experiment [8]; 1 in [29]; 1 in [30]; 2 in experiment [9]; 1 in experiment [31]; 4 in experiment [32]. The Toxic is 5 in experiment [1], 1 in [33], 3 in experiment [34] and 4 in [35]. For the same compound, the “Delta MST” value in experiment [4] was found to be 3 days; in experiment [36], 2 days; in [37], 26 days; in [11] it was 4.5 days; in [38], 3 days; in experiment [12], 4 days. For the same compound, the “Delta MST” value in experiment [13] was determined as 4.3 days.

Values taken from ChEMBL document CHEMBL1122854, “Novel bis[1,6-dihydro-6,6-dimethyl-1,3,5-triazine-2,4-diamines] as antitrypanosomal agents” (1985).
